# Diaphorase act – diaphorase activation or chemical reduction counter-screen; Diaphorase/resazurin coupled assay, resorufin fluorescence, 16 min; active compounds read high; 1 = vehicle wells, 0 = NADH-free wells; activation factor at 20 µM; 190,000 tested, 0.005% active;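 active = diaphorase activity raised at least twofold by the compound at 20 µM; inactive = activation factor below 2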
#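 Assay system: Purified diaphorase enzyme from Clostridium kluyveri | Amount: Enzyme 0.07 U/mL final | Dosing: Compound 20 µM once, DMSO 1% | Timing: 16 min reaction at room temperature | Detection: Fluorescence, excitation 544 nm and emission 590 nm | Evaluation: Higher resorufin formation from activation or reduction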
# Diaphorase inh – inhibits diaphorase or chemically oxidizes, flagging diaphorase assay artifacts; inhibition, % at 20 µM; diaphorase resazurin-to-resorufin fluorescence, NADH, 16 min; bacterial (C. kluyveri) enzyme, not human; 190,000 tested, 0.69% active;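 active = primary screen inhibition at 20 µM above a set limit, cut at about 50% in these data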
#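 controls = No-NADH positive control and DMSO neutral control | system = Clostridium kluyveri diaphorase enzyme | timing = reaction incubation of 16 min at room temperature | signal = resorufin fluorescence 544/590 nm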
# FLuc inh counter – inhibits firefly luciferase, flagging false hits in luciferase inhibition screens; inhibition, % at 10 µM; ATPLite firefly luciferase biochemical luminescence, 10 min; P08659; 200,000 tested, 1.5% active;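 active = inhibition above about 50% when tested at 10 µM, limit read from the data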
# Target sequence (P08659 whole entry, looked up): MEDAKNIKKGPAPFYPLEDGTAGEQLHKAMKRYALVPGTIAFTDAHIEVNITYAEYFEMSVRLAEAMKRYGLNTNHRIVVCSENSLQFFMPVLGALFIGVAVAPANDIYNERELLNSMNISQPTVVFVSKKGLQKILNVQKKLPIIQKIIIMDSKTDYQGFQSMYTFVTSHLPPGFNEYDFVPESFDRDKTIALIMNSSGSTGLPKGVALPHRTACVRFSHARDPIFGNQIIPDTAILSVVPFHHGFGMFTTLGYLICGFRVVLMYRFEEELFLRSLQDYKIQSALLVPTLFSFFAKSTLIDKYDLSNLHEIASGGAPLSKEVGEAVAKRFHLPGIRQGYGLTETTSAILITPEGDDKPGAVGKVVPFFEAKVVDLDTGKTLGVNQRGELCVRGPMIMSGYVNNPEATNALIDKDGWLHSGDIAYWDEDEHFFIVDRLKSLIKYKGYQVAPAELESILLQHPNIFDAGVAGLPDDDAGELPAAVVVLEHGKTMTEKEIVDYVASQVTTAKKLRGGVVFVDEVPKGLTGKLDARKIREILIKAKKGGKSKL
# FLuc act counter – affects firefly luciferase, flagging false hits in luciferase stimulation screens; P08659; ATPlite luciferase biochemical, luminescence, 10 min; 0 = ATP-free wells, 1 = DMSO control; 200,000 tested, under 10 active; activation factor at 10 µM; AID 1027;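 active = luciferase activation factor, scaled between plate controls, of at least 2 with compound at 10 µM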
#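 Assay system: Luciferase/luciferin detection reagent, cell-free biochemical luciferase assay / Also added: ATP substrate / Schedule: 10 min at ambient temperature / Measured by: luminescence measurement of luciferase light output / Benchmarks: low control with PBS replacing ATP, high control enzyme plus ATP without compound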
# G6PDH counter – counter-screen for G6PDH assay hits: L. mesenteroides G6PDH inhibition | 200,000 tested, 0.12% active | inhibition, % at 5 µM | Purified L. mesenteroides G6PDH, diaphorase/resazurin coupled fluorescence, 45 min | AID 1020; in the data active = inhibition above about 50%
# A number is an active result; - = inactive. The list is not random: actives were taken first. Their share in the collection is about 2.3%.
SMILES,Diaphorase act,Diaphorase inh,FLuc inh counter,FLuc act counter,G6PDH counter
CC(=O)c1ccc(NC(=O)c2ccc3nc(-c4ccco4)c(-c4ccco4)nc3c2)cc1,-,55,-,-,-
N/C(=N\OC(=O)/C=C/c1ccccc1)c1cccnc1,-,-,81,-,-
N/C(=N\OC(=O)c1ccc(Cl)cc1Cl)c1ccccc1,-,-,95,-,-
COc1ccc(CCNC(=O)CSc2nc3[nH]ncc3c(=O)n2-c2ccc(Cl)cc2Cl)cc1OC,-,73,-,-,-
COc1ccc(C2CC(=O)N3CN(c4ccccc4F)CSC3=C2C#N)cc1OC (configuration not stated),-,53,-,-,-
O=C(Nc1ccc(C(=O)Oc2ccccc2)c(O)c1)c1ccco1,-,-,-,-,-
O=C(CN1CCC(NC(=O)c2ccccc2Cl)CC1)NCc1ccco1,-,-,-,-,-
Cc1cccc(CC(=O)N2CCC(N3CCC(C(=O)N4CCOCC4)CC3)CC2)c1,-,55,-,-,-
O=[N+]([O-])c1cc2c(cc1/C=N/n1c(-c3ccccn3)n[nH]c1=S)OCO2,-,-,-,-,-
O=C1S/C(=C\c2ccc(O)c([N+](=O)[O-])c2)C(=O)N1c1ccccc1Cl,-,-,-,-,-
CCCNC(=S)Nc1ccc(Oc2ccccc2)cc1,-,-,-,-,-
CC(=O)c1cccc(NC(=O)Nc2ccc(C(=O)N3CCCC3)cc2)c1,-,-,60.8,-,-
CC1CCC/C(=N/Nc2nc3ccccc3s2)C1 (configuration not stated),-,-,71.5,-,-
S=c1[nH]nc(-c2ccc3ccccc3n2)n1-c1cc(Cl)cc(Cl)c1,-,-,70,-,-
NC(=O)N/N=C/c1cn(-c2ccccc2)nc1-c1cccs1,-,-,70.4,-,-
O=C(NC1CCCCC1)N1CCN(C(=O)c2ccco2)CC1,-,-,-,-,-
COc1ccc(NC(=O)COC(=O)CCCc2c[nH]c3ccccc23)cc1OC,-,-,-,-,-
Cc1cc(C)c2nc(N3CCC(C(=O)NCCCN4CC(C)CC(C)C4)CC3)sc2c1 (configuration not stated),-,-,-,-,-
O=c1nc2s/c(=C\c3ccc(-c4ccccc4[N+](=O)[O-])o3)c(=O)n2nc1-c1ccccc1,-,69,-,-,-
CCOC(=O)c1ccc2nc(NC(=O)c3ccco3)sc2c1,-,-,51,-,-
CCCCC(=O)Nc1ccccc1C(=O)OCC(=O)c1ccc2c(c1)OCCO2,-,-,66,-,-
C[C@@H](C(=O)Nc1ccc2ccccc2c1)[C@H]1C[C@]1(C)[C@H](NS(=O)(=O)c1ccccc1)c1ccccc1,-,-,-,-,-
CC1=CC(C)(C)Nc2ccc(OC(=O)CN3C(=O)c4cccc5cccc(c45)C3=O)cc21,-,58,-,-,-
CCOC(=O)N1N=C(c2ccccc2)CC1(O)C(F)(F)F (configuration not stated),-,-,-,-,-
CCOC(=O)Cc1cc(=O)n2[nH]c(-c3ccc(Cl)cc3)cc2n1,-,-,57,-,-
SMILES,Diaphorase act,Diaphorase inh,FLuc inh counter,FLuc act counter,G6PDH counter
O=C(O)CCNC(=O)/C(=C/C=C/c1ccccc1)NC(=O)c1ccccc1,-,-,-,-,-
Cn1c(=NC(=O)c2ccco2)sc2ccccc21,-,-,86,-,-
CSCCC(NC(=O)c1ccccc1)C(=O)NCc1ccco1 (configuration not stated),-,-,-,-,-
Cc1cccc(C=Nc2ccc3c(c2)oc2ccccc23)c1O,-,-,-,-,-
O=C(Nc1nc2c(F)cc(F)cc2s1)c1ccccn1,-,-,66,-,-
Oc1c(C=Nc2cccc3cccnc23)sc2ccccc12,-,-,82,-,-
c1c2c(cc3sc(N4CCCCC4)nc13)OCO2,-,-,80,-,-
COc1ccc(-n2c(SCC(N)=O)nc3nc4c(cc3c2=O)COC(C)(C)C4)cc1,-,-,-,-,-
Cc1ccc(/C=C2\CCC(C3CCCC3)C2=O)cc1 (configuration not stated),-,-,57,-,-
O=C(Nc1ccccc1)Nc1ccc(C(=O)N2CCCC2)cc1,-,-,87.3,-,-
Cc1n[nH]c(C)c1S(=O)(=O)N1CCN(C(=O)c2ccco2)CC1,-,-,-,-,-
Cc1ccc(/C=N/NC(=O)c2nn(C)cc2Cl)cc1,-,-,86,-,-
CC(=O)Nc1cccc(NC(=O)Nc2ccc(C(C)=O)cc2)c1,-,-,-,-,-
CC(=O)C1=NN(c2ccccc2)C2(S1)S/C(=C\c1ccccc1)C(=O)N2c1ccccc1 (configuration not stated),-,-,-,-,-
COc1ccc(/C(O)=C2/C(=O)C(=O)N(CCN3CCOCC3)C2c2ccccn2)cc1 (configuration not stated),-,-,-,-,-
CCOC(=O)c1ccccc1NC(=O)/C=C/C(=O)O,-,-,-,-,-
C#CCOCCOCCOCCNc1nc(N2CCN(C(=O)C(Cc3cc4ccccc4[nH]3)n3cc(C(N)Cc4ccc(O)cc4)nn3)CC2)nc(N2CCN(C(=O)C(Cc3cc4ccccc4[nH]3)n3cc(C(N)Cc4ccc(O)cc4)nn3)CC2)n1 (configuration not stated),2,-,-,-,-
Cc1ccc2[nH]c(=O)c(C(c3nnnn3CC3CCCO3)N3CCCc4ccccc43)cc2c1 (configuration not stated),-,80,-,-,-
Cc1cc(C(=O)COC(=O)C(C)NC(N)=O)c(C)n1Cc1ccco1 (configuration not stated),-,-,67,-,-
O=C(c1ccccc1)N1CCCCCC1,-,-,-,-,-
O=C(CCl)Nc1nc(-c2ccco2)c(-c2ccco2)s1,-,65,-,-,-
CC(C)c1ccc(Nc2nc(CC(=O)O)cs2)cc1,-,-,71,-,-
Oc1ccc(-c2cn3c(n2)SCC3)cc1,-,-,-,-,-
O=C(Nc1nc2ccc(S(=O)(=O)N3CCCC3)cc2s1)c1ccccn1,-,-,-,-,-
C/C(=N/OC(=O)c1c(-c2c(Cl)cccc2Cl)noc1C)c1cnccn1,-,-,-,-,-
SMILES,Diaphorase act,Diaphorase inh,FLuc inh counter,FLuc act counter,G6PDH counter
Cc1ccc(Nc2nc(=O)c3cccnc3s2)cc1,-,-,-,-,-
COCCn1c(C)cc(C2=NNC(=Nc3ccccc3)SC2)c1C,-,-,88,-,-
CCCCCCCCNC(=S)NCCN1CCCCC1,-,-,-,-,-
COc1cc2c(=O)c(-c3ccc(O)cc3)coc2cc1OC1OC(CO)C(O)C(O)C1O (configuration not stated),-,-,-,-,-
CCc1ccc(CN(C)CCc2ccccn2)cc1,-,-,-,-,-
CCN(CC)C(=O)C(=O)Nc1ccc(F)c(Cl)c1,-,-,-,-,-
Cc1cc(C)n(C(=O)CNc2ccccc2Cl)n1,-,-,-,-,-
COc1ccc(CCNC(=O)CSc2nc3[nH]ncc3c(=O)n2-c2ccccc2OC)cc1OC,-,-,-,-,-
Cc1nc2ccccn2c1C(=O)N=Nc1c(O)[nH]c2ccccc12,-,-,-,-,-
CCCCCCN1C=CC(=C2C(=O)c3ccccc3C2=O)C=C1,-,-,94.5,-,-
O=C(O)c1cccc(NC(=S)N/N=C/c2ccccc2OCc2ccc(Br)cc2)c1,-,50.8,-,-,-
COc1ccc(-c2cc3nc4n(c(=O)c3s2)CCC4)cc1,-,-,84,-,-
CCNC(=O)C(=O)N/N=C/c1cc([N+](=O)[O-])ccc1O,-,53.2,-,-,-
CCOC(=O)N1N=C(c2ccc(C)cc2)CC1(O)C(F)(F)F (configuration not stated),-,-,54,-,-
